{"source": "paper PMC8049015", "about": "(Journal of Clinical Pharmacology, 2020)", "key": {"[1]": {"test_system": "moderate to severe atopic dermatitis", "settings": "phase 3 studies; cited from earlier work"}, "[2]": {"settings": "cited from earlier work"}, "[3]": {"test_system": "subjects with moderate to severe atopic dermatitis", "test": "Phase 2b dose‐ranging study, observed efficacy in week 16", "assay_type": "in vivo, human", "settings": "week 16, NRI"}, "[4]": {"settings": "7.5, 15, 30 mg once daily, 16 weeks; cited from earlier work"}, "[5]": {"test_system": "subjects with moderate to severe atopic dermatitis", "test": "Exposure‐response logistic regression models", "assay_type": "in vivo, human", "settings": "logit scale; week 16, NRI; estimate", "procedure,_shortened": "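Week-16 EASI-75, EASI-90 and IGA 0/1 responses from 167 phase 2b adults were each fitted by logistic regression with an Emax link, with estimates on the logit scale. The exposure was individual steady-state Cavg from empirical Bayesian population-PK parameters. Drug effect was tested by likelihood ratio at P < .01. Covariates were selected stepwise (entry P < .01, removal P < .001). Models were chosen by AIC, fit and precision.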"}, "[6]": {"test_system": "subjects with moderate to severe RA", "settings": "cited from earlier work"}, "[7]": {"assay_type": "in vivo, human", "settings": "steady state, median (5th to 95th percentiles), model‐predicted", "procedure,_shortened": "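Plasma exposures at steady state over a dosing interval (median, 5th–95th percentiles) were predicted by a 2-compartment population-PK model for the oral extended-release once-daily regimens. Absorption was mixed zero- and first-order with a lag time. Sparse samples from weeks 2 and 4 (predose) and weeks 8, 12 and 16 (any time) were assayed by validated LC-MS.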"}, "[8]": {"test_system": "subjects with moderate to severe atopic dermatitis", "settings": "week 16, placebo 23%, cited from earlier work"}, "[9]": {"settings": "15 mg once daily extended‐release"}}, "note": "Where two headings read alike, the source gives them in different places. Marks after values point to notes of the source that are not given here."}
{"molecule": "dupilumab", "values": [{"measurement": "Patients who achieved no or almost no disease activity", "setting": "[1]", "value": "< 40", "unit": "%"}]}
{"molecule": "CC[C@@H]1CN(C(=O)NCC(F)(F)F)C[C@@H]1c1cnc2cnc3[nH]ccc3n12", "note": "[upadacitinib]", "values": [{"measurement": "Oral bioavailability of the extended‐release tablet relative to the same dose of the immediate‐release formulation", "setting": "[2]", "value": 76, "unit": "%"}, {"measurement": "Dose proportionality of plasma exposure", "setting": "[2]; over the evaluated dose range across clinical studies", "value": "approximately dose proportional"}, {"measurement": "Accumulation with repeated dosing", "setting": "[2]; twice daily immediate‐release or once daily extended‐release", "value": "no significant accumulation"}, {"measurement": "Observed percentage of subjects achieving EASI‐75", "setting": "[3]; 7.5 mg once daily", "value": "[29] %"}, {"measurement": "Observed percentage of subjects achieving EASI‐90", "setting": "[3]; 7.5 mg once daily", "value": "[14] %"}, {"measurement": "Observed percentage of subjects achieving IGA 0/1", "setting": "[3]; 7.5 mg once daily", "value": "[14] %"}, {"measurement": "Observed percentage of subjects achieving EASI‐90", "setting": "[3]; 15 mg once daily", "value": "[26] %"}, {"measurement": "Observed percentage of subjects achieving IGA 0/1", "setting": "[3]; 15 mg once daily", "value": "[31] %"}, {"measurement": "Observed percentage of subjects achieving EASI‐90", "setting": "[3]; 30 mg once daily", "value": "[50] %"}, {"measurement": "Observed percentage of subjects achieving IGA 0/1", "setting": "[3]; 30 mg once daily", "value": "[50] %"}, {"measurement": "Dose relationship for serious infections or overall incidence of adverse events", "setting": "[4]", "value": "no dose relationship was observed"}, {"measurement": "Dose‐limiting safety events", "setting": "[4]", "value": "No dose‐limiting safety events were observed"}, {"measurement": "Emax, probability of achieving EASI‐75", "setting": "[5]", "value": "5.35 (17% ^a )"}, {"measurement": "Emax, probability of achieving EASI‐90", "setting": "[5]", "value": "6.2 (13% ^a )"}, {"measurement": "Emax, probability of achieving IGA 0/1", "setting": "[5]", "value": "5.78 (12% ^a )"}, {"measurement": "Estimated increase in the percentage of subjects achieving ACR 20/50/70 responses or DAS‐28 low disease activity and clinical remission, 30 mg once daily compared with 15 mg once daily exposures", "setting": "[6]", "value": "< 5", "unit": "%"}, {"measurement": "Cmin", "setting": "[7]; 7.5 mg once daily extended‐release", "value": "2.0 (0.56‐6.2) ng/mL"}, {"measurement": "Cmax", "setting": "[7]; [9]", "value": "41.2 (27.7‐65.8) ng/mL"}, {"measurement": "Cmin", "setting": "[7]; [9]", "value": "2.7 (1.2‐11.3) ng/mL"}, {"measurement": "Cmin", "setting": "[7]; 30 mg once daily extended‐release", "value": "6.6 (2.1‐22.1) ng/mL"}, {"measurement": "Mean improvement in EASI from baseline", "setting": "[8]; 7.5 mg once daily", "value": 39, "unit": "%"}, {"measurement": "Mean improvement in EASI from baseline", "setting": "[8]; 15 mg once daily", "value": 62, "unit": "%"}, {"measurement": "Mean improvement in EASI from baseline", "setting": "[8]; 30 mg once daily", "value": 74, "unit": "%"}]}
